Compounds with a hit are over-represented: about 1.9% of the library has one in this group of screens.
RAD52 anneal inh: RAD52 (human) annealing inhibition; P43351; recombinant RAD52 DNA annealing, FRET fluorescence; inhibition, % at 18.7 µM; 360,000 compounds, 0.46% hits;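 active = every replicate showing at least 50% inhibition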
RAD54 branch: blocks human RAD54 Holliday junction branch migration; Q92698; FAM/BHQ fluorescence; inhibition, % at 10.4 µM; 360,000 compounds, 0.14% hits;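 active = mean normalized replicate activity at least 40 and at least half of replicates scoring 40 or more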;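 also: 0% = median of neutral control wells and 100% = median of positive control wells; inhibitors cause a drop in the FAM fluorescence signal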
Target sequence (Q92698 whole entry, looked up): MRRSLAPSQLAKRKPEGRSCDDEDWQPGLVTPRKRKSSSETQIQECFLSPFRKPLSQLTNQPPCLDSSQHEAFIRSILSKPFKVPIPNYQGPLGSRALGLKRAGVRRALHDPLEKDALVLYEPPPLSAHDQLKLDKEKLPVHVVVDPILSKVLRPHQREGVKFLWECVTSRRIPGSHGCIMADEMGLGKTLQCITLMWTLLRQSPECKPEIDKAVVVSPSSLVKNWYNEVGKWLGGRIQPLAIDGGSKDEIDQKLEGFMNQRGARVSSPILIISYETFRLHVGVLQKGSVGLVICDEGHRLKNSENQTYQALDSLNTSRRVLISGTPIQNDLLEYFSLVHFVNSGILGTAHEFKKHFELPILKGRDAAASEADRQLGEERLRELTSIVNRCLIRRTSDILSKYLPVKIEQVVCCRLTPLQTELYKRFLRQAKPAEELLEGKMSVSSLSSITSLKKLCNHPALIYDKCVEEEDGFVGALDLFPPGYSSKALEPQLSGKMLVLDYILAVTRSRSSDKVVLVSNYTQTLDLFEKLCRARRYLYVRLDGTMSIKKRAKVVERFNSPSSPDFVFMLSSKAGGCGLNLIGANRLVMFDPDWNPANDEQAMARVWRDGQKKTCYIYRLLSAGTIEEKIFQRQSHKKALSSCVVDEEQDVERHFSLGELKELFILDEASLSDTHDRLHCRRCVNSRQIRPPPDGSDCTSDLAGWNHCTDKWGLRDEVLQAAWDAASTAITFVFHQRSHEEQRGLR
PglD DTNB: blocks C. jejuni PglD acetyltransferase activity; purified PglD enzyme, DTNB colorimetric CoA detection; inhibition, % at 12.5 µM; 360,000 compounds, 0.098% hits; in the data active = inhibition above about 16%, passing the limit was not always enough
Ecoli rRNA inh: inhibitors of bacterial rRNA selective over humanized ribosomes; E. coli WT GFP vs humanized-ribosome RFP mutants, fluorescence, 24 h; active compounds read low; DMSO median 0, no signal -100; GFP signal change (wild-type ribosome), % (no concentration beside the values); 350,000 compounds, 1.6% hits;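 active = significant combined selectivity score with lowered wild-type GFP, culture density cut under 30%, mutant RFP and density less affected; inactive = any of these conditions unmet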
Cneo AK release: Cryptococcus neoformans lysis via adenylate kinase release. C. neoformans lysis, adenylate kinase release luminescence, 4 h; normalised: neutral wells 0, clomiphene wells 100. lysis activity, % at 15 µM. 360,000 compounds, 0.2% hits;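 active = mean lysis activity across replicates of at least 80%, whatever share of replicates individually reach that level; inactive = mean lysis activity below 80%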
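Schedule: static 4 h at 37 °C with compound, 1 h detection; system: C. neoformans cells; benchmarks: Clomiphene as positive control; buffer or medium: fresh YPD medium; measure: luminescence rise reflecting yeast cell lysis; measured by: luminescent adenylate kinase detection reagent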
* marks the source's active call; other numbers are inactive results; ! = not confirmed by another sample.

What do the screens show for `Cc1cccc(-c2ccc(C3[C@@H]4CN(C(=O)Nc5ccc(F)cc5)C[C@H]3N4)cc2)c1` (stereo not given in full)?
RAD52 anneal inh: 60*!; Ecoli rRNA inh: -58

What do the screens show for `O=C(Nc1ccccc1F)N1CC(=O)N2[C@H](C1)[C@@H](c1ccc(C#CC3CCCC3)cc1)[C@@H]2CO`?
RAD52 anneal inh: 1; Ecoli rRNA inh: -11

What do the screens show for `Cc1cc2c(c(=O)o1)C(CCC1CCCCC1)C(C#N)=C(N)O2` (stereo not given)?
RAD52 anneal inh: -173; RAD54 branch: -21; PglD DTNB: -2; Ecoli rRNA inh: -21*; Cneo AK release: 0

Results for C[C@@H]1CN([C@H](C)CO)C(=O)c2cccc(NS(=O)(=O)c3cccs3)c2O[C@@H]1CN(C)S(=O)(=O)c1ccc(Cl)cc1 ?
RAD52 anneal inh: -290; RAD54 branch: -9; PglD DTNB: -2; Ecoli rRNA inh: -4; Cneo AK release: 0

Results for Nc1nn2cc(-c3ccccc3)nc2c2ccccc12 ?
RAD52 anneal inh: 0; Ecoli rRNA inh: -41*

How did COc1ccc(-c2noc(CCC(=O)N3CCN(c4cccc(OC)c4)CC3)n2)cc1 do in these assays?
RAD52 anneal inh: 1; RAD54 branch: 5; PglD DTNB: -1; Ecoli rRNA inh: -32*; Cneo AK release: -1

How did Cc1cccc(NC(=O)c2ccc(-c3ccccc3[N+](=O)[O-])o2)c1 do in these assays?
RAD52 anneal inh: -14; RAD54 branch: 2; PglD DTNB: -8; Ecoli rRNA inh: -32*; Cneo AK release: 0

How did O=C(NC(=S)Nc1ccc2ncccc2c1)c1ccccc1 do in these assays?
RAD52 anneal inh: -63; RAD54 branch: 9; PglD DTNB: 0; Ecoli rRNA inh: -21*; Cneo AK release: -2

How did N#CCC(=O)Nc1nc(-c2ccc3c(c2)OCCO3)cs1 do in these assays?
RAD52 anneal inh: -17; Ecoli rRNA inh: 17

What do the screens show for `C[C@@H]1CN([C@H](C)CO)C(=O)c2cccc(NC(=O)Nc3ccc(C(F)(F)F)cc3)c2O[C@H]1CN(C)C(=O)Nc1ccc(C(F)(F)F)cc1`?
RAD52 anneal inh: -3; RAD54 branch: 0; PglD DTNB: 4; Ecoli rRNA inh: -7; Cneo AK release: -1

What do the screens show for `C[C@@H]1CN([C@H](C)CO)C(=O)c2cc(NC(=O)Nc3ccc(F)cc3)ccc2O[C@@H](C)CCCCO[C@H]1CN(C)S(=O)(=O)c1cn(C)cn1`?
RAD52 anneal inh: -5; RAD54 branch: -3; PglD DTNB: -6; Ecoli rRNA inh: 2; Cneo AK release: 12

What do the screens show for `CO[C@H]1CN(C)C(=O)c2ccc(NC(=O)Nc3ccccc3)cc2OC[C@@H](C)N(C(=O)CN(C)C)C[C@@H]1C`?
Ecoli rRNA inh: 3

Results for CCc1ccc(O)c(-c2cc(C(=O)Nc3cccnc3)[nH]n2)c1 ?
RAD52 anneal inh: -7; RAD54 branch: 6; PglD DTNB: -7; Ecoli rRNA inh: -37*; Cneo AK release: -1

How did O=C(c1cnccn1)N1CC(=O)N2[C@H](CO)[C@H](c3ccc(C#CCc4ccccc4)cc3)[C@@H]2C1 do in these assays?
RAD52 anneal inh: 4; Ecoli rRNA inh: 1

What do the screens show for `CC(C)NC(=O)N[C@@H]1C=C[C@H](CC(=O)NCc2ccc(Oc3ccccc3)cc2)O[C@H]1CO`?
RAD52 anneal inh: -8; RAD54 branch: -3; PglD DTNB: -1; Ecoli rRNA inh: -4; Cneo AK release: -2

What do the screens show for `CCOc1ccc(N(CC(=O)OC)S(=O)(=O)c2ccc(OC)c(OC)c2)cc1`?
RAD54 branch: 5; PglD DTNB: -3; Cneo AK release: -1

How did CCOc1ccc(N(CC(=O)NCCSc2ccccn2)S(C)(=O)=O)cc1 do in these assays?
RAD54 branch: -5; PglD DTNB: 4; Cneo AK release: 0

Results for O=C(C[C@@H]1CC[C@H](NC(=O)c2ccncc2)[C@H](CO)O1)Nc1ccc(-c2ccccc2)cc1 ?
Ecoli rRNA inh: -6

How did C[C@@H]1CN([C@@H](C)CO)C(=O)Cc2cc(NC(=O)Cn3cnnn3)ccc2O[C@H]1CN(C)Cc1ccc(-c2ccccc2)cc1 do in these assays?
RAD52 anneal inh: -42; RAD54 branch: 1; PglD DTNB: -1; Ecoli rRNA inh: -39; Cneo AK release: 2

Results for Oc1ccc(NC(=S)N=Nc2c(O)[nH]c3ccc(Br)cc23)cc1 ?
RAD52 anneal inh: -23; RAD54 branch: 4; PglD DTNB: -5; Ecoli rRNA inh: -23*; Cneo AK release: 4

What do the screens show for `O=C(CCl)Nc1cn(-c2ccccc2)nc1-c1ccccc1`?
RAD52 anneal inh: -14; RAD54 branch: 2; PglD DTNB: -5; Ecoli rRNA inh: -27*; Cneo AK release: -2

How did CC(C)NC(=O)N(C)C[C@H]1OCCCC[C@H](C)Oc2ccc(NC(=O)c3ccccc3)cc2C(=O)N([C@@H](C)CO)C[C@@H]1C do in these assays?
RAD52 anneal inh: -4; RAD54 branch: 7; PglD DTNB: 4; Ecoli rRNA inh: -1; Cneo AK release: 95*

Results for O=C1CCCC(O)=C1Sc1cc(Cl)c(Cl)cc1Cl ?
RAD52 anneal inh: -17; RAD54 branch: -8; PglD DTNB: 1; Ecoli rRNA inh: -23*; Cneo AK release: -1

Results for Cc1cc(C)c(O)c(-c2cc(C(=O)Nc3cccnc3)[nH]n2)c1 ?
RAD52 anneal inh: -9; Ecoli rRNA inh: -33*

How did Fc1ccc(CN2CCN(C(c3ccccc3)c3ccccc3)CC2)cc1 do in these assays?
RAD52 anneal inh: -5; RAD54 branch: -6; PglD DTNB: 0; Ecoli rRNA inh: -43; Cneo AK release: 1

What do the screens show for `O=C(CCC(=O)c1ccc(F)cc1)Nc1cccc(S(=O)(=O)Nc2cccc(Cl)c2)c1`?
RAD52 anneal inh: 0; Ecoli rRNA inh: -41*

What do the screens show for `C[C@@H]1CN([C@H](C)CO)C(=O)c2cc(NS(=O)(=O)c3cccs3)ccc2O[C@H]1CN(C)C(=O)Nc1ccc2c(c1)OCO2`?
RAD52 anneal inh: 9; RAD54 branch: 0; PglD DTNB: -3; Ecoli rRNA inh: -1; Cneo AK release: -3

How did C[C@@H]1CN([C@@H](C)CO)C(=O)c2c(c3ccccc3n2C)-c2ccccc2CO[C@H]1CN(C)C(=O)Nc1ccc(-c2ccccc2)cc1 do in these assays?
RAD52 anneal inh: 2; Ecoli rRNA inh: 3

How did O=C(NC[C@@H]1CC[C@H]2[C@H](CN2Cc2ccccc2F)O1)C1CC1 do in these assays?
RAD52 anneal inh: -14

What do the screens show for `O=C(C[C@@H]1CC[C@H]2[C@@H](COC[C@H](O)CN2C(=O)Nc2cc(Cl)cc(Cl)c2)O1)N1CCOCC1`?
RAD52 anneal inh: 8; RAD54 branch: 9; PglD DTNB: 1; Ecoli rRNA inh: -28*; Cneo AK release: 2

How did CCOC(=O)c1sc2nc(C)nc(N3CCCCC3C)c2c1C (stereo not given) do in these assays?
RAD52 anneal inh: -2; Ecoli rRNA inh: -26*

How did CO[C@H](CN(C)Cc1ccc2c(c1)OCO2)[C@@H](C)CN(C(=O)c1ccccc1)[C@@H](C)CO do in these assays?
RAD52 anneal inh: 4; RAD54 branch: 9; PglD DTNB: -1; Ecoli rRNA inh: 4; Cneo AK release: 104*

How did CO[C@@H]1CN(C)C(=O)c2ccc(NS(C)(=O)=O)cc2OC[C@H](C)N(C(=O)C2CCOCC2)C[C@H]1C do in these assays?
RAD52 anneal inh: 1; RAD54 branch: -1; PglD DTNB: 3; Ecoli rRNA inh: 5; Cneo AK release: 2
